Assay [1] has as its target Histamine H1 receptor (Homo sapiens) (UniProt P35367). The experiment in a line: Binding affinity to human histamine H1 receptor by radioligand displacement assay.
For assay [2], the species on record is Homo sapiens. Put plainly: Selectivity ratio of Ki for human 5HT3 receptor to Ki for human 5HT2B receptor.
Assay [3] has as its target 5-hydroxytryptamine receptor 6 (Homo sapiens) (UniProt P50406). The experiment in a line: Binding affinity to human 5HT6 receptor at 10 uM by radioligand displacement assay. In a few lines:
(§1)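 Primary screen run by the PDSP/NIMH across a 46-target panel. Each compound was tested at a final concentration of 10 µM by radioligand displacement, and initial hits were obtained from this screen.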

Assay [4] deals with 5-hydroxytryptamine receptor 1E (Homo sapiens) (UniProt P28566). Put plainly: Binding affinity to human 5HT1E receptor at 10 uM by radioligand displacement assay. The method in brief: as §1
Chain of 5-hydroxytryptamine receptor 1E (Homo sapiens) (P28566 whole entry): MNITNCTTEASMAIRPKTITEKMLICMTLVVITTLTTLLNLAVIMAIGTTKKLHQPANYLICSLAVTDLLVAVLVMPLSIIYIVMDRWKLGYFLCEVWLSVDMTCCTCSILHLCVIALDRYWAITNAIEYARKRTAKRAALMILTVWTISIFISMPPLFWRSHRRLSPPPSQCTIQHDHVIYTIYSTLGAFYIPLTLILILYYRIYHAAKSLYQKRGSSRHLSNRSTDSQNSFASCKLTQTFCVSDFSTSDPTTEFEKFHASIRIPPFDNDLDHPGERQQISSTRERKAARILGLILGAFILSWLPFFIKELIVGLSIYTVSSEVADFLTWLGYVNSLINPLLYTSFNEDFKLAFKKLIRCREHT
On the technique in general: Loss of bound radioactivity is the signal in a displacement assay; it reports binding, not function.

The species named for assay [5] is Homo sapiens. The experiment in a line: Selectivity ratio of Ki for human 5HT1E receptor to Ki for human 5HT2B receptor.
Assay [6] concerns the target 5-hydroxytryptamine receptor 4 (Homo sapiens) (UniProt Q13639). Put plainly: Binding affinity to human 5HT4 receptor at 10 uM by radioligand displacement assay. The method in brief:
as §1

For assay [7], the target named is T1, 5-hydroxytryptamine receptor 1A (Homo sapiens) (UniProt P08908).
T1 sequence (whole entry): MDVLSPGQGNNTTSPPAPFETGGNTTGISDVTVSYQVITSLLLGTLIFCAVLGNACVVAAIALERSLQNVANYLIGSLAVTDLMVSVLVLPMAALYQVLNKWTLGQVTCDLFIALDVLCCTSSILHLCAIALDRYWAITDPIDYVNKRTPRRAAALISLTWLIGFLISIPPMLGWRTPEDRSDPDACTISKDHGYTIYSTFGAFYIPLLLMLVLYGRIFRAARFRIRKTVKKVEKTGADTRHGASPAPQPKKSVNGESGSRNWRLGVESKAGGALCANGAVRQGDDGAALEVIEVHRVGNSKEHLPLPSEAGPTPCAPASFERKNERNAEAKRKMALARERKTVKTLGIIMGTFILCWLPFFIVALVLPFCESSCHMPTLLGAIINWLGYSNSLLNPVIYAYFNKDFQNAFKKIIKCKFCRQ
The experiment in a line: Binding affinity to human 5HT1A receptor at 10 uM by radioligand displacement assay. In a few lines: as §1

For assay [8], the species on record is Homo sapiens. Put plainly: Selectivity ratio of Ki for human 5HT1A receptor to Ki for human 5HT2B receptor.
The target of assay [9] is 5-hydroxytryptamine receptor 7 (Homo sapiens) (UniProt P34969). The experiment in a line: Binding affinity to human 5HT7 receptor at 10 uM by radioligand displacement assay. The method in brief: as §1
Chain of 5-hydroxytryptamine receptor 7 (Homo sapiens) (P34969 whole entry): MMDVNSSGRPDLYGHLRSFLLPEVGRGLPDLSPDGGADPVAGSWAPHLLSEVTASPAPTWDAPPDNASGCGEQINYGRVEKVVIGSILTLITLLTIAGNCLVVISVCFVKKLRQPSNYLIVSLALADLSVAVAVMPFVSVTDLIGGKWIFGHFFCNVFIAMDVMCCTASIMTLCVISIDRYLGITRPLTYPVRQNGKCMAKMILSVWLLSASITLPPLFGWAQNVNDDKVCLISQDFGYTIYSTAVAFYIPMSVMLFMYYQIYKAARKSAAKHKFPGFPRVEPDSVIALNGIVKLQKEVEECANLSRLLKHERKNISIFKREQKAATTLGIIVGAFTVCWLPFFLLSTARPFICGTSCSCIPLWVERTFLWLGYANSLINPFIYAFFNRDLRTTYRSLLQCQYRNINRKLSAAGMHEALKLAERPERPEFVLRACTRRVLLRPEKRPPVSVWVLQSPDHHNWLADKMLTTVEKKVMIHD
Assay [10] concerns the target 5-hydroxytryptamine receptor 5A (Homo sapiens) (UniProt P47898). The experiment in a line: Binding affinity to human 5HT5A receptor at 10 uM by radioligand displacement assay. In a few lines:
as §1

Assay [11] deals with 5-hydroxytryptamine receptor 1D (Homo sapiens) (UniProt P28221). Put plainly: Binding affinity to human 5HT1D receptor at 10 uM by radioligand displacement assay. In a few lines:
as §1

For assay [12], the species on record is Homo sapiens. Put plainly: Selectivity ratio of Ki for human 5HT4 receptor to Ki for human 5HT2B receptor.
Assay [13] addresses T2, 5-hydroxytryptamine receptor 3A (Homo sapiens) (UniProt P46098).
T2 sequence (whole entry): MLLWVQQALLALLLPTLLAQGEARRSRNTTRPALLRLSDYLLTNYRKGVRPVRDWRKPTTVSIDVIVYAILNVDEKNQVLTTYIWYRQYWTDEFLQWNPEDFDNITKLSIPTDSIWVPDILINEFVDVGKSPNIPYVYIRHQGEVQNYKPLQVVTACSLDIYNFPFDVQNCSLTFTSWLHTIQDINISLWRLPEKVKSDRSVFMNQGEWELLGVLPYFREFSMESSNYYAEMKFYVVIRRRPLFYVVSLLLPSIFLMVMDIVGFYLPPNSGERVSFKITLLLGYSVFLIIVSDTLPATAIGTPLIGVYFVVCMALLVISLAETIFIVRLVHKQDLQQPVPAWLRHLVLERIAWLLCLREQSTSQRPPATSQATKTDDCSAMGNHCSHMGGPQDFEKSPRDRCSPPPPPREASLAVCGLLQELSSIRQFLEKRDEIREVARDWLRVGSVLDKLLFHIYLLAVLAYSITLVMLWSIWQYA
The experiment in a line: Binding affinity to human 5HT3 receptor at 10 uM by radioligand displacement assay. The method in brief: as §1

For assay [14], the species on record is Homo sapiens. Put plainly: Selectivity ratio of Ki for human 5HT2C receptor to Ki for human 5HT2B receptor.
The target in assay [15] is 5-hydroxytryptamine receptor 1B (Homo sapiens) (UniProt P28222). The experiment in a line: Binding affinity to human 5HT1B receptor at 10 uM by radioligand displacement assay. The method in brief:
as §1

Assay [16] addresses 5-hydroxytryptamine receptor 2B (Mus musculus) (UniProt Q02152). The experiment in a line: Increase of 5HT2B receptor-mediated KCL-induced intracellular calcium influx in mouse DRG neurons at 20 ug/ml. In kind it is functional, cell-based. In a few lines:
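Dorsal root ganglia cells from the cervical and lumbar regions of mice were loaded with Fura-2 AM and imaged individually by fluorescence microscopy at 20 to 25 °C. After baseline, cells were given 25 mM KCl and washed. After return to baseline, compound was applied at 20 µg/mL, then replaced with 25 mM KCl while intracellular Ca2+ was monitored.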

The species named for assay [17] is Homo sapiens. The experiment in a line: Selectivity ratio of Ki for human 5HT5A receptor to Ki for human 5HT2B receptor.
The target in assay [18] is T3, 5-hydroxytryptamine receptor 2C (Homo sapiens) (UniProt P28335).
T3 sequence (whole entry): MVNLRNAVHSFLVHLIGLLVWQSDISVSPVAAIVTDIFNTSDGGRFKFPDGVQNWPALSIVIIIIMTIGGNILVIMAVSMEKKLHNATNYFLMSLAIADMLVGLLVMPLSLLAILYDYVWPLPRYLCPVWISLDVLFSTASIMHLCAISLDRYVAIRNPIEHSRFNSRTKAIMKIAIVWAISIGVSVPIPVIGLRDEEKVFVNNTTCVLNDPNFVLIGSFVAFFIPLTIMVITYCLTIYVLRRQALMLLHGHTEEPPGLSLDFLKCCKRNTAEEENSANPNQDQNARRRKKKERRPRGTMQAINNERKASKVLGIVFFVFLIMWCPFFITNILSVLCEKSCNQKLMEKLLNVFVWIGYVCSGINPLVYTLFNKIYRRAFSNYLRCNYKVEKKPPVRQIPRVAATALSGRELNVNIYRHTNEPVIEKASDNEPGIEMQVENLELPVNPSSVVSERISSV
Put plainly: Binding affinity to human 5HT2C receptor at 10 uM by radioligand displacement assay. In a few lines:
as §1

For assay [19], the species on record is Homo sapiens. The experiment in a line: Selectivity ratio of Ki for human 5HT1D receptor to Ki for human 5HT2B receptor.
Assay [20] is filed under the species Homo sapiens. Put plainly: Selectivity ratio of Ki for human 5HT1B receptor to Ki for human 5HT2B receptor.
The species named for assay [21] is Homo sapiens. The experiment in a line: Selectivity ratio of Ki for human 5HT7 receptor to Ki for human 5HT2B receptor.
For assay [22], the species on record is Homo sapiens. The experiment in a line: Selectivity ratio of Ki for human 5HT2A receptor to Ki for human 5HT2B receptor.
Assay [23] is filed under the species Homo sapiens. The experiment in a line: Selectivity ratio of Ki for human 5HT6 receptor to Ki for human 5HT2B receptor.
The target in assay [24] is 5-hydroxytryptamine receptor 2A (Homo sapiens) (UniProt P28223). The experiment in a line: Binding affinity to human 5HT2A receptor at 10 uM by radioligand displacement assay. In a few lines: as §1
Chain of 5-hydroxytryptamine receptor 2A (Homo sapiens) (P28223 whole entry): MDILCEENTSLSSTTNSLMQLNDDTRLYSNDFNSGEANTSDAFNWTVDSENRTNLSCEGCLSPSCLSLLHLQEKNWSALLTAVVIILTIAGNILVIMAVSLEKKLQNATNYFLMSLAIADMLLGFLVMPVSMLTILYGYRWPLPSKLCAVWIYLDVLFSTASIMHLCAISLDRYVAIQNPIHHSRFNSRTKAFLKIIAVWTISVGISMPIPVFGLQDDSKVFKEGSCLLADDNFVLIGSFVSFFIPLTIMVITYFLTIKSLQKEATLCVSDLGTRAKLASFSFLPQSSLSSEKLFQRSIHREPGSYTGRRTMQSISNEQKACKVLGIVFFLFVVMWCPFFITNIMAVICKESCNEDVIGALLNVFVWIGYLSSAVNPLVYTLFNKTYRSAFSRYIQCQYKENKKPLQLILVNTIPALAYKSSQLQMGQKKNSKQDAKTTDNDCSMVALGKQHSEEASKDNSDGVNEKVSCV
For assay [25], the target named is Kappa-type opioid receptor (Homo sapiens) (UniProt P41145). The experiment in a line: Binding affinity to human kappa opioid receptor by radioligand displacement assay.
Chain of Kappa-type opioid receptor (Homo sapiens) (P41145 whole entry): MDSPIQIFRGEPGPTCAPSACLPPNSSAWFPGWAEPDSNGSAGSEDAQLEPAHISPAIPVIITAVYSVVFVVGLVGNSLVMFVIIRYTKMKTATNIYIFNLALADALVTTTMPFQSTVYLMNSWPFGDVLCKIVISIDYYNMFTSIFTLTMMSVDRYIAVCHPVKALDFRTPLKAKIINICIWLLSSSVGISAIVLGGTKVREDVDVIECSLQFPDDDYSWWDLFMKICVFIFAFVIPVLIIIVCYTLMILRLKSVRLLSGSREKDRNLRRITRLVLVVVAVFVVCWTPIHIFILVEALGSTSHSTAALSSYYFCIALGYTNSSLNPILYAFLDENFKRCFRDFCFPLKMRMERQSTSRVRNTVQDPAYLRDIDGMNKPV

Activity calls are given as the source filed them. The rule behind the calls is not given here.

Chain of 5-hydroxytryptamine receptor 2B (Mus musculus) (Q02152 whole entry): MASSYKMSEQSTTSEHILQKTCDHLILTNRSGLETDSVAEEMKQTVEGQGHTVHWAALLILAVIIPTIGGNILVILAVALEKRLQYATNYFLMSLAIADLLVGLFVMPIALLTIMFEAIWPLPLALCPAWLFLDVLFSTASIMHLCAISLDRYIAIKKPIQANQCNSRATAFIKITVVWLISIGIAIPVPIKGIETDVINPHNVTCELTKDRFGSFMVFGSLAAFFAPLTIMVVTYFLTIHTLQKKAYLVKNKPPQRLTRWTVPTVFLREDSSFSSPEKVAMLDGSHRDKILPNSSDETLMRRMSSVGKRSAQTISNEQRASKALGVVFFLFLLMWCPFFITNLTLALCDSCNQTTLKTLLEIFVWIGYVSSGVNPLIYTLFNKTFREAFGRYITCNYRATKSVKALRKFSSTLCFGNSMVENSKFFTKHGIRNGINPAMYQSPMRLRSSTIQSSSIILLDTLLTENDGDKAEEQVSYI
Chain of Histamine H1 receptor (Homo sapiens) (P35367 whole entry): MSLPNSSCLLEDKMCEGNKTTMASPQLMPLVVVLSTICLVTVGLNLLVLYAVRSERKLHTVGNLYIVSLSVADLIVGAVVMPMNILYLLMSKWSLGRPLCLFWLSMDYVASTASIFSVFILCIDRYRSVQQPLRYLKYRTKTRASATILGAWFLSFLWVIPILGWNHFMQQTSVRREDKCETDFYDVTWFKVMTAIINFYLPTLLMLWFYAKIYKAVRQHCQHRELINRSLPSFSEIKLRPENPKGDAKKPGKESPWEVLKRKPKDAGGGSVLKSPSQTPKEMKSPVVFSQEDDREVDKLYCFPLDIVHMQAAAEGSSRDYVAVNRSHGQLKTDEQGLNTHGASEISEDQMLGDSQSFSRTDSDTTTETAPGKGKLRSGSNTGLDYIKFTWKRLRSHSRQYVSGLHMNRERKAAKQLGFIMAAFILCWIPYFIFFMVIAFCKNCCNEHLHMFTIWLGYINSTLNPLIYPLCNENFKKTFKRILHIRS
Chain of 5-hydroxytryptamine receptor 5A (Homo sapiens) (P47898 whole entry): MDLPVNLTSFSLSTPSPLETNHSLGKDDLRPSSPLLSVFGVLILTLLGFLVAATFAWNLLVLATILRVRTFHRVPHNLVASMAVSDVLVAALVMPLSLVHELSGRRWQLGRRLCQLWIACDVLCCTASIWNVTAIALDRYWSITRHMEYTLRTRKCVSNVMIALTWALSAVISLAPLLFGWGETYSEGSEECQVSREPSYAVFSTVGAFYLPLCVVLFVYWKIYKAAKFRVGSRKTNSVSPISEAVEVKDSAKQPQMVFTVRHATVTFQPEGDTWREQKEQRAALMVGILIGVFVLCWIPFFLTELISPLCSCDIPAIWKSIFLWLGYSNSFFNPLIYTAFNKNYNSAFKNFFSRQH
Chain of 5-hydroxytryptamine receptor 6 (Homo sapiens) (P50406 whole entry): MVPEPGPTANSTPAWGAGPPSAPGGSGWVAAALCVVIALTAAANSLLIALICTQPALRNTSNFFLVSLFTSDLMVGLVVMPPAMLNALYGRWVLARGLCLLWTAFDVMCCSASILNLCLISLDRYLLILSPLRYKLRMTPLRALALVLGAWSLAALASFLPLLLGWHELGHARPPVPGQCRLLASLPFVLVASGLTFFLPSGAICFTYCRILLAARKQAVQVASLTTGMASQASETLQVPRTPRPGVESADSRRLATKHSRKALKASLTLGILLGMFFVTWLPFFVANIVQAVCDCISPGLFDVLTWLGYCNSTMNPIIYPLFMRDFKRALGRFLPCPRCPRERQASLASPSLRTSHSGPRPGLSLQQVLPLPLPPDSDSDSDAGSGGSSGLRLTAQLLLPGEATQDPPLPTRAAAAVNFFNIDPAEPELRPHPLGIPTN
Chain of 5-hydroxytryptamine receptor 1B (Homo sapiens) (P28222 whole entry): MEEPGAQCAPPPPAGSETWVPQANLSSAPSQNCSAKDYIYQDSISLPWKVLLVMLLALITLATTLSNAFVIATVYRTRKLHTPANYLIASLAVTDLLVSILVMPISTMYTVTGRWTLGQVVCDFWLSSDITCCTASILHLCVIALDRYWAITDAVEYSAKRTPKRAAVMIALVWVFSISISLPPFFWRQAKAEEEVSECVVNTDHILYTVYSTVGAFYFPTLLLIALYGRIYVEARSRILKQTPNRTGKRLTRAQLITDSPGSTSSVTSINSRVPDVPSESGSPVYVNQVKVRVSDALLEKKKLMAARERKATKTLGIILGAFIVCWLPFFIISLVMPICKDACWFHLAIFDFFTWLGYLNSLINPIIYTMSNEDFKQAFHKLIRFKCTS
Chain of 5-hydroxytryptamine receptor 4 (Homo sapiens) (Q13639 whole entry): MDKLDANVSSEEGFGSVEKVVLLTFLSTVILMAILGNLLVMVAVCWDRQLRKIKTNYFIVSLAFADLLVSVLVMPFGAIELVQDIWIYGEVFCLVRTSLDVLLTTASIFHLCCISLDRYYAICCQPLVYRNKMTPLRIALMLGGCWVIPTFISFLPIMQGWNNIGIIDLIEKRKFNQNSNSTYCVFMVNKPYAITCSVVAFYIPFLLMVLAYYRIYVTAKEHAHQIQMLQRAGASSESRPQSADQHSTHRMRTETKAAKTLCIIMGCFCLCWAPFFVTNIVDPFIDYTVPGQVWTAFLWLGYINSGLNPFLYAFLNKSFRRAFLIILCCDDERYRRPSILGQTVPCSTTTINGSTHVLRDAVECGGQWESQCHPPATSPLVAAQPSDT
Chain of 5-hydroxytryptamine receptor 1D (Homo sapiens) (P28221 whole entry): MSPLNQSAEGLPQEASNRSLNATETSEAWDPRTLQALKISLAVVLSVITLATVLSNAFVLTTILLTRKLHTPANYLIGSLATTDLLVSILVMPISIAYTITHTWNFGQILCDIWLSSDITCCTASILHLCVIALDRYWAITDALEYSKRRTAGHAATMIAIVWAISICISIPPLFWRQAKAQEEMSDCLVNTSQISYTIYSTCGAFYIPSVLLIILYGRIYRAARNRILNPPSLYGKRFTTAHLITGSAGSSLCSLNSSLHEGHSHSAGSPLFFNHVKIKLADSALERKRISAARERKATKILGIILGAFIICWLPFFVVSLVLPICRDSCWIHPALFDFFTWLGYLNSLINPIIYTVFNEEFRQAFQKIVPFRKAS

In the case of `NC(=O)c1csc(-c2ccccc2O)n1`, in assay [1], the Activity was determined as 517 nM.

For the compound `C[C@@H]1SC(c2ccccc2O)=N[C@@H]1CO`, the Ratio Ki in the assay filed under Homo sapiens [2], in the assay filed under Homo sapiens [5], in the assay listed under Homo sapiens [8], in the assay listed under Homo sapiens [12], in the assay listed under Homo sapiens [14] and in the assay filed under Homo sapiens [17] was 20 each time. Also, the Ratio Ki in the assay listed under Homo sapiens [19], in the assay filed under Homo sapiens [20], in the assay listed under Homo sapiens [21], in the assay listed under Homo sapiens [22] and in the assay listed under Homo sapiens [23] was 20 each time. The result in assay [3], in assay [4], in assay [6], in [7], in assay [9] and in assay [10] was inactive. The result in [11], in assay [13], in [15], in [16], in assay [18] and in assay [24] was inactive.

On to `OC[C@@H]1CSC(c2ccccc2O)=N1`, for which the outcome in [16] was Active.

Turning to `NC(=O)C1CSC(c2ccccc2O)=N1` (stereo not drawn), the results for the Activity in [1] and in assay [25] were 678 nM and 3.71 µM, respectively. Moreover, in assay [16], the result was Active.

Values taken from ChEMBL document CHEMBL1649343, “Pulicatins A-E, neuroactive thiazoline metabolites from cone snail-associated bacteria” (J Nat Prod, 2010).
